{"data": "Results gathered from unrelated publications", "target": "G protein-coupled receptor kinase 3 (GRK3, Homo sapiens, UniProt P35626)", "Residues used in one study (P35626 1-688)": "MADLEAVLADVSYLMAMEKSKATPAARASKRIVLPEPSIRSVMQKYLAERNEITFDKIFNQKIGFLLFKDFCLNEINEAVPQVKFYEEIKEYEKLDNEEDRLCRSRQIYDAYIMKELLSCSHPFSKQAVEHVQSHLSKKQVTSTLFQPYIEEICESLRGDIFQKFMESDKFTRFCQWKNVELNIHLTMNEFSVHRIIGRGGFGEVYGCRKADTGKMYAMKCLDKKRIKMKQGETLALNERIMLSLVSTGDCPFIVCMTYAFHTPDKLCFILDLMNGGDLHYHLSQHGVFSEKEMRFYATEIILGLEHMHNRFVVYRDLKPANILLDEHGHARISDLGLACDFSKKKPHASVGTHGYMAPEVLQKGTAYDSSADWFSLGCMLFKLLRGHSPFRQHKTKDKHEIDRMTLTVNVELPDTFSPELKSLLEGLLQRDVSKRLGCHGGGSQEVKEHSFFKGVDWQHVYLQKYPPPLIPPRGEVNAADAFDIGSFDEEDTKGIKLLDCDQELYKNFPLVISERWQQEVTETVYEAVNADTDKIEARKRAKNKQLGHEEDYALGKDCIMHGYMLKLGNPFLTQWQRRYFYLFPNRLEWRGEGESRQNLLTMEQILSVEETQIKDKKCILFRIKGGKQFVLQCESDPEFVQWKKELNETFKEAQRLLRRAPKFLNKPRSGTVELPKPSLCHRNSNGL", "note": "Compare with care: the assays were run in different laboratories."}
{"Structure (SMILES)": "CCOc1cc(-c2nncn2C)ccc1Nc1ncc2cc(C)nc(NCC(C)(C)C)c2n1", "observed": "enzyme activity", "mode": "inhibitor", "technique": "FRET", "concentration": "1 µM", "endpoint": "inhibition", "result": "< 15%"}
{"Structure (SMILES)": "CS(=O)(=O)c1cc(C2(NC(=O)c3cncc4c3cnn4-c3ccc(F)cc3)CC2)ccn1", "observed": "cell-free assay", "technique": "competition with immobilised ligand", "concentration": "1 µM", "endpoint": "remaining binding", "result": "100%"}
{"Structure (SMILES)": "CC(C)(C)c1nc(-c2cccc(NS(=O)(=O)c3c(F)cccc3F)c2F)c(-c2ccnc(N)n2)s1", "observed": "enzyme activity", "mode": "inhibitor", "technique": "radiometric", "concentration": "1 µM", "endpoint": "remaining activity", "result": "86%"}
{"Structure (SMILES)": "Cn1c2c(c3ccc(Cl)c(Cl)c31)C(C#N)C1(CCCCC1)NC2=O (racemic)", "observed": "thermal stability", "technique": "DSF", "concentration": "10 µM", "endpoint": "ΔTm", "result": "0.4 °C"}
{"Structure (SMILES)": "NS(=O)(=O)c1cc(NC(=O)Cc2ccccc2)ccc1Oc1cccc(Cl)c1", "observed": "cell-free assay", "technique": "competition with immobilised ligand", "concentration": "1 µM", "endpoint": "remaining binding", "result": "100%"}
{"Structure (SMILES)": "Cn1c2c(c3ccccc31)C(C#N)C(C)(C)NC2=O (centres unmarked)", "observed": "thermal stability", "technique": "DSF", "concentration": "10 µM", "endpoint": "ΔTm", "result": "0.2 °C"}
{"Structure (SMILES)": "CN1CC(Oc2cnc(C#N)cc2-c2ccn3nc(NC(=O)C4CC4)cc3c2)C1", "observed": "enzyme activity", "mode": "inhibitor", "concentration": "1 µM", "endpoint": "inhibition", "result": "0%"}
{"Structure (SMILES)": "Cn1c2c(c3ccc(Cl)c(Cl)c31)C(C#N)C1(CCNCC1)NC2=O (racemic)", "observed": "thermal stability", "technique": "DSF", "concentration": "10 µM", "endpoint": "ΔTm", "result": "1.1 °C"}
{"Structure (SMILES)": "Cc1sc(C(=O)NC2COC2)cc1-n1cc(NC(=O)Nc2c(F)cccc2Cl)cn1", "observed": "enzyme activity", "mode": "inhibitor", "concentration": "10 µM", "endpoint": "remaining activity", "result": "107%"}
{"Structure (SMILES)": "COc1cc2ncnc(Nc3ccc(Oc4ccccc4)c(C)c3C)c2cc1OC", "observed": "enzyme activity", "mode": "inhibitor", "concentration": "1 µM", "endpoint": "inhibition", "result": "-2%"}
{"Structure (SMILES)": "CCCOc1ccc([C@@H]2[C@@H](C(=O)O)[C@H](c3ccc4c(c3)OCO4)CN2CC(=O)Nc2c(CC)cccc2CC)cc1", "observed": "cell-free assay", "technique": "competition with immobilised ligand", "concentration": "1 µM", "endpoint": "remaining binding", "result": "100%"}
{"Structure (SMILES)": "Cn1c2c(c3ccc(Cl)c(Cl)c31)C(C#N)C1(CCCC1)NC2=O (centres unmarked)", "observed": "thermal stability", "technique": "DSF", "concentration": "10 µM", "endpoint": "ΔTm", "result": "-0.1 °C"}
{"Structure (SMILES)": "COc1ccc2c(c1)O[C@@H](c1ccc(OC)c(OC)c1)C[C@H]2NC(=O)C1(c2ccc3c(c2)OC(F)(F)O3)CC1", "observed": "cell-free assay", "technique": "competition with immobilised ligand", "concentration": "1 µM", "endpoint": "remaining binding", "result": "75%"}
{"Structure (SMILES)": "Cc1ccc(C(=O)Nc2ccc(CN3CCN(C)CC3)c(C(F)(F)F)c2)cc1C#Cc1cnc2cccnn12", "observed": "enzyme activity", "mode": "inhibitor", "concentration": "23.5 nM", "endpoint": "remaining activity", "result": "76%"}
{"Structure (SMILES)": "Cn1c2c(c3ccc(Cl)c(Cl)c31)C(C#N)C1(CCOCC1)NC2=O (centres unmarked)", "observed": "thermal stability", "technique": "DSF", "concentration": "10 µM", "endpoint": "ΔTm", "result": "0 °C"}
{"Structure (SMILES)": "Cc1ccc(C(=O)NCc2ccsc2)cc1C#Cc1cn(C(C)C)c2ncnc(N)c12", "observed": "enzyme activity", "mode": "inhibitor", "concentration": "1 µM", "endpoint": "activity vs control", "result": "105%"}
{"Structure (SMILES)": "COCCOc1nc(-c2ccc(Cl)nc2)nc2c1CN(C(=O)c1ncn3ccccc13)CC2", "observed": "cell-free assay", "technique": "competition with immobilised ligand", "concentration": "0.1 µM", "endpoint": "remaining binding", "result": "100%"}
{"Structure (SMILES)": "O=C1NC(=O)c2cc(Nc3ccc(F)cc3)c(Nc3ccc(F)cc3)cc21", "observed": "cell-free assay", "concentration": "0.5 µM", "endpoint": "remaining signal", "result": "104%"}
{"Structure (SMILES)": "CN(c1ccnc(CNc2nc(Nc3ccc4c(c3)CC(=O)N4)ncc2C(F)(F)F)n1)S(C)(=O)=O", "observed": "cell-free assay", "technique": "competition with immobilised ligand", "concentration": "1 µM", "endpoint": "remaining binding", "result": "91%"}
{"Structure (SMILES)": "CCC1(CC)NC(=O)c2c(c3ccc(Cl)c(Cl)c3n2C)C1C#N (centres unmarked)", "observed": "thermal stability", "technique": "DSF", "concentration": "10 µM", "endpoint": "ΔTm", "result": "0.1 °C"}
